This note sets out measurements from ChEMBL document CHEMBL1151937, “Synthesis and evaluation of an acyl-chain unsaturated analog of the Th2 biasing, immunostimulatory glycolipid, OCH” (Bioorg Med Chem Lett, 2009).

What all share (type): functional, cell-based
Test [1] deals with Splenocyte. The test can be described thus: Stimulation of mouse splenocyte proliferation by [3H]thymidine after 48 hrs by incorporation assay. In short, it runs like this: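 Mouse splenocytes exposed to lipid at varying concentrations; proliferation read out as tritiated thymidine incorporation. Values are means of duplicate wells.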
In another test the test system is iNKT. The test can be described thus: Stimulation of human iNKT cell proliferation.
For test [2], the system named is Splenocyte. The test can be described thus: Stimulation of IFN-gamma production in C57BL/6 mouse splenocytes after 48 hrs by ELISA. In short, it runs like this: (§1)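 C57BL/6 mouse splenocytes cultured 48 h with lipid over a range of concentrations; IL-4 and IFNγ measured in culture supernatants by standard sandwich ELISA. Values are means of duplicate wells.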
The subject of test [3] is Splenocyte. The test can be described thus: Stimulation of IL4 production in C57BL/6 mouse splenocytes after 48 hrs by ELISA. In short, it runs like this: as §1

SMILES strings stand for the structures. Activity calls are given as the source filed them. No cut-off for these calls is given here.

On to `CCCCCCCCCCCCCCCCCCCCCCCC(=O)N[C@@H](CO[C@H]1O[C@H](CO)[C@H](O)[C@H](O)[C@H]1O)[C@H](O)[C@H](O)CCCCC`, for which the outcome in the test on Splenocyte [1] and in the test with iNKT was Active.

Turning to `CCCCC/C=C\C/C=C\CCCCCCCCCC(=O)N[C@@H](CO[C@H]1O[C@H](CO)[C@H](O)[C@H](O)[C@H]1O)[C@H](O)CCCCCC`, the result with Splenocyte [1], in the test with Splenocyte [2] and with Splenocyte [3] was Active. Further, the outcome in the test with iNKT was inactive.

Take `CCCCCCCCCCCCCCCCCCCC(=O)N[C@@H](CO[C@H]1O[C@H](CO)[C@H](O)[C@H](O)[C@H]1O)[C@H](O)CCCCCC`: the result in the test with Splenocyte [1] was Active. The outcome in the test on Splenocyte [2], in the test with Splenocyte [3] and with iNKT was inactive.

Turning to `CCCCCCCCCCCCCCCCCCCC(=O)N[C@@H](CO[C@H]1O[C@H](CO)[C@H](O)[C@H](O)[C@H]1O)[C@H](O)[C@H](O)CCCCC`, the result in the test on Splenocyte [1] was Active. For the same compound, the result in the test with Splenocyte [2], in the test with Splenocyte [3] and in the test on iNKT was inactive.

Take `CCCCC/C=C\C/C=C\CCCCCCCCCC(=O)N[C@@H](CO[C@H]1O[C@H](CO)[C@H](O)[C@H](O)[C@H]1O)[C@H](O)[C@H](O)CCCCCCCCCCCCCC`: the outcome with Splenocyte [1] and in the test with iNKT was Active.
